A short description of data set [1]: Fraction unbound in mouse plasma. It counts as ADME, cell-free.
The subject of data set [2] is Staphylococcus aureus. The experiment in a line: Antibacterial activity against methicillin-susceptible Staphylococcus aureus clinical isolates. It counts as functional. The procedure, abridged:
(§1)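 MICs determined by CLSI dilution methodology for aerobically growing bacteria; the active drug, not the prodrug, was used for in vitro testing.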

Data set [3] is described as follows: AUC in plasma of mouse. The format is ADME, cell-free. The procedure, abridged: (§2)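 Neutropenic (cyclophosphamide) female BALB/c mice were infected with S. aureus in 3% mucin by aspiration. At 6 h they received single sc doses of prodrug (1.0–25.0 mg/kg, in sterile water). Plasma was sampled at 0.25–4 h (6 mice per time point) and BAL at 0.25–4 h. Samples were citrate-stabilized and assayed by HPLC (LOQ 0.01 mg/liter), with urea correction for ELF. AUCs came from a 9,999-subject simulation.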

Data set [4] can be described thus: Volume of distribution in epithelial lining fluid of healthy human at 500 mg, iv administered as 2-h infusion every 8 h. Conditions: in vivo.
A short description of data set [5]: AUC in epithelial lining fluid of mouse. The format is ADME, tissue-based. Summed up:
as §2

Data set [6] in a line: AUC in epithelial lining fluid of healthy human at 500 mg, iv administered as 2-h infusion every 8 h. The note with it: in vivo.
A short description of data set [7]: AUC in plasma of healthy human at 500 mg, iv administered as 2-h infusion every 8 h.
Data set [8] in a line: Plasma protein binding in mouse. Conditions: read-out: PPB (converted). It counts as ADME, cell-free.
A short description of data set [9]: Drug level in plasma of healthy human at 500 mg, iv administered as 2-h infusion every 8 h after 4 hrs.
The subject of data set [10] is Staphylococcus aureus. The experiment in a line: Antibacterial activity against community-acquired methicillin-resistant Staphylococcus aureus clinical isolates. It counts as functional. The procedure, abridged: as §1
Data set [11] is described as follows: Drug level in epithelial lining fluid of healthy human at 500 mg, iv administered as 2-h infusion every 8 h after 4 hrs. Conditions: read-out: Drug uptake.
For data set [12], the system named is Staphylococcus aureus. In words: Antibacterial activity against hospital-acquired methicillin-resistant Staphylococcus aureus clinical isolates. It counts as functional. Summed up:
as §1

A short description of data set [13]: Drug level in plasma of healthy human at 500 mg, iv administered as 2-h infusion every 8 h after 6 hrs.
Data set [14] is described as follows: Drug level in plasma of healthy human at 500 mg, iv administered as 2-h infusion every 8 h after 8 hrs.
For another data set, the system named is Homo sapiens. The experiment in a line: Volume of distribution in central compartment of healthy human at 500 mg, iv administered as 2-h infusion every 8 h. The note with it: in vivo.
A short description of data set [15]: Drug level in plasma of healthy human at 500 mg, iv administered as 2-h infusion every 8 h after 2.5 hrs.
A short description of data set [16]: Drug level in epithelial lining fluid of healthy human at 500 mg, iv administered as 2-h infusion every 8 h after 2.5 hrs. Conditions: read-out: Drug uptake.
Data set [17] can be described thus: Drug level in epithelial lining fluid of healthy human at 500 mg, iv administered as 2-h infusion every 8 h after 6 hrs. The note with it: read-out: Drug uptake.
Data set [18] is described as follows: Clearance in healthy human at 500 mg, iv administered as 2-h infusion every 8 h. Conditions: in vivo.
Data set [19] is described as follows: Drug level in epithelial lining fluid of healthy human at 500 mg, iv administered as 2-h infusion every 8 h after 8 hrs. The note with it: read-out: Drug uptake.

The structures appear in SMILES notation. Converted amounts (≈) assume the structure as drawn.

What is called MIC is the lowest concentration found to suppress growth. For orientation: AUC means concentration integrated over time. The low end stands for less exposure, the high end for more exposure. As usually defined, the Vd is the apparent volume that relates the amount in the body to the concentration in plasma or blood. A low value points to little distribution into tissue. By CL/F is commonly meant clearance divided by bioavailability, as obtained after extravascular dosing. Turning to `Nc1nc(/C(=N/O)C(=O)N[C@@H]2C(=O)N3C(C(=O)O)=C(/C=C4\CCN([C@@H]5CCNC5)C4=O)CS[C@H]23)ns1` [CEFTOBIPROLE], the fraction unbound in data set [1] and in data set [8] was 0.81 each time. In addition, the MIC with Staphylococcus aureus [2] was determined as 0.25 µg/mL (≈ 0.468 µM); in the data set on Staphylococcus aureus [10] it was 1 µg/mL (≈ 1.87 µM); with Staphylococcus aureus [12], 0.5 µg/mL (≈ 0.935 µM). Further, the AUC in data set [3] was determined as 68800 ng·h/mL; in data set [5] it was 46000 ng·h/mL; in data set [6] it was 25200 ng·h/mL; in [7], 98700 ng·h/mL. Also, the distribution volume (Vd) amounted to 39.1 L in data set [4] and 2.849 L with Homo sapiens. For the same compound, the concentration at 4 h stood at 12800 ng/mL in data set [9] and 2000 ng/mL in [11]. Besides, the figures for the concentration at 6 h in data set [13] and in data set [17] were 6910 ng/mL and 4580 ng/mL, respectively. Also, the concentration at 8 h worked out at 3650 ng/mL in [14] and 1510 ng/mL in [19]. Moreover, the results for the concentration at 2.5 h in data set [15] and in [16] were 17700 ng/mL and 2550 ng/mL, respectively. In addition, the CL/F in data set [18] was 86 mL/min.

For the origin of these results see ChEMBL document CHEMBL1649529, “Identifying exposure targets for treatment of staphylococcal pneumonia with ceftobiprole” (Antimicrob Agents Chemother, 2009).
